Results: publication PMC3607822 (The Journal of General Physiology, 2013)

Key:
CNGA3 D609K channels = CNGA3 D609K channels (Homo sapiens, UniProt Q16281, D609K); assay: Inside-out patch clamp, CNGA3 D609K; type: biochemical; conditions: estimated using tetracaine block
[1] = molecular target: T1, CNGA3 RR-QQ (R643Q, R646Q) channels (Homo sapiens, UniProt Q16281, R643Q/R646Q); assay: Inside-out patch clamp, CNGA3 RR-QQ; type: biochemical
T1 sequence (Q16281 1-694 R643Q/R646Q): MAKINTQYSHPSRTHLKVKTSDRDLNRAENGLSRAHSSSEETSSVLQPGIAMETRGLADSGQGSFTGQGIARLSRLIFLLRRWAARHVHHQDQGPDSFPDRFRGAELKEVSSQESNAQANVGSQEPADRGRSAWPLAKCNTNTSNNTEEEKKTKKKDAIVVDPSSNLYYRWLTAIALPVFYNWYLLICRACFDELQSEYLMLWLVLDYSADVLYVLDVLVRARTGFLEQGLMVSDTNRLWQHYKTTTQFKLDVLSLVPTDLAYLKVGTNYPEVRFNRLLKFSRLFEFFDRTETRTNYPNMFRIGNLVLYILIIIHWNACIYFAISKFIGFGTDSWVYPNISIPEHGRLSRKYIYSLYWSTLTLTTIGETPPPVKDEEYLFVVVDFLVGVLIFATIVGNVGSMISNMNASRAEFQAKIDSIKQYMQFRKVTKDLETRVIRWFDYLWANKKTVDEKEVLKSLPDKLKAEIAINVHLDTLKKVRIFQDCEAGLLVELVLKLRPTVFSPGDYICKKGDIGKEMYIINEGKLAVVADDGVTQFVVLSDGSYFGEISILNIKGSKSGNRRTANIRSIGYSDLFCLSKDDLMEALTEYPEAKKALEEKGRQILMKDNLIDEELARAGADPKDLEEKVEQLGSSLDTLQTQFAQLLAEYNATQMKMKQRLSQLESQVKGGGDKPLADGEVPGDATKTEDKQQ

[2] = molecular target: CNGA1 with CNGB3 channels (UniProt Q00194+Q9NQW8); assay: Inside-out patch clamp, CNGA1 with CNGB3; type: biochemical, bovine, human; conditions: 1 µM PIP3
Sequence of CNGA1 with CNGB3 channels (Q00194 whole entry): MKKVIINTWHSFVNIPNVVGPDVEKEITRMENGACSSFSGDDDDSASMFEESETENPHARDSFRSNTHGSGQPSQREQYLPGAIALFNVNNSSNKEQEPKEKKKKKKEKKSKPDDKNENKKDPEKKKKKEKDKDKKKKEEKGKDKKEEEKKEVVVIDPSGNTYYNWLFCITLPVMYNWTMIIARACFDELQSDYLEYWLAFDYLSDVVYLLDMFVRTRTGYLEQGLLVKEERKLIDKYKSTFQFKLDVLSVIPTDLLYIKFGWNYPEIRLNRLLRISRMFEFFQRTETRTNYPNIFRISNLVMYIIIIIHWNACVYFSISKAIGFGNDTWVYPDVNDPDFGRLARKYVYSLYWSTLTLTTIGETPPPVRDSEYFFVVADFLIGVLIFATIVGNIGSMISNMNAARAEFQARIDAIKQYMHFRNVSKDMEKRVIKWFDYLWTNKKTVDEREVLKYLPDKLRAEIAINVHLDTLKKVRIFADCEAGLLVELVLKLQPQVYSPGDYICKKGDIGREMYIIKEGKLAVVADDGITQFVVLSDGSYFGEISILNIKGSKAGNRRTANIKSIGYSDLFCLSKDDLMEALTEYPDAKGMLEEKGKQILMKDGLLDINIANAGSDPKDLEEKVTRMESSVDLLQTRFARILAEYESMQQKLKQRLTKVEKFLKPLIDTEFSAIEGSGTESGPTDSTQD
Sequence of CNGA1 with CNGB3 channels (Q9NQW8 whole entry): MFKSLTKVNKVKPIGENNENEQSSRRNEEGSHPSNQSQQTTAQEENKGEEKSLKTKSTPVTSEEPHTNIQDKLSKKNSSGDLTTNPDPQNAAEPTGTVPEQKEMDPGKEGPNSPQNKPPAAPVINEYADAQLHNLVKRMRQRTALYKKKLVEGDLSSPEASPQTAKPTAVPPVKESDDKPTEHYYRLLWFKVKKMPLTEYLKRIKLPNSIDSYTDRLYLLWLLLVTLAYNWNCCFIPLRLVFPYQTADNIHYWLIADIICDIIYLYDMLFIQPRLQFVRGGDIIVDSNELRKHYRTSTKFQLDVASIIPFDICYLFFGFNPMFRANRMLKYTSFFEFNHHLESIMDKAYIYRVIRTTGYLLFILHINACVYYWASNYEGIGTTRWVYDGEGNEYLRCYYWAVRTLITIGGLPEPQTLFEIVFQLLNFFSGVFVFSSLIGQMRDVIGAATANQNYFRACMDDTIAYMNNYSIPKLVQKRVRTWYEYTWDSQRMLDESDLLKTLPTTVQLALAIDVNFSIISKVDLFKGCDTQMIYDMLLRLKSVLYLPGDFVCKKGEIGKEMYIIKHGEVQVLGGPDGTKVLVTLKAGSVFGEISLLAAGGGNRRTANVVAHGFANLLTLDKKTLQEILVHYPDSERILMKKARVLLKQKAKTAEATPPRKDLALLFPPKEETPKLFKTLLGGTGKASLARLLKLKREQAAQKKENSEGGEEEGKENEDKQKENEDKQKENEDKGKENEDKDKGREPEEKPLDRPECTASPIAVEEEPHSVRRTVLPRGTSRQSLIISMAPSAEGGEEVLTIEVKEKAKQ
How it was run: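 Subunit cRNAs (~20 ng, B in excess over A) injected into stage IV Xenopus oocytes; inside-out patches 2–7 d later, 20–22°C, symmetric 130 mM NaCl, 0.2 mM EDTA, 3 mM Hepes pH 7.2. Heteromer formation checked by 25 µM l-cis-diltiazem with 1 mM cGMP. diC8 phosphoinositides applied intracellularly in phosphatase-inhibitor cocktail. cGMP dose–response at +80 mV, leak-subtracted, Hill fit before/after for K1/2; mean ± SEM.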

Sequence of CNGA3 D609K channels (Q16281 whole entry D609K): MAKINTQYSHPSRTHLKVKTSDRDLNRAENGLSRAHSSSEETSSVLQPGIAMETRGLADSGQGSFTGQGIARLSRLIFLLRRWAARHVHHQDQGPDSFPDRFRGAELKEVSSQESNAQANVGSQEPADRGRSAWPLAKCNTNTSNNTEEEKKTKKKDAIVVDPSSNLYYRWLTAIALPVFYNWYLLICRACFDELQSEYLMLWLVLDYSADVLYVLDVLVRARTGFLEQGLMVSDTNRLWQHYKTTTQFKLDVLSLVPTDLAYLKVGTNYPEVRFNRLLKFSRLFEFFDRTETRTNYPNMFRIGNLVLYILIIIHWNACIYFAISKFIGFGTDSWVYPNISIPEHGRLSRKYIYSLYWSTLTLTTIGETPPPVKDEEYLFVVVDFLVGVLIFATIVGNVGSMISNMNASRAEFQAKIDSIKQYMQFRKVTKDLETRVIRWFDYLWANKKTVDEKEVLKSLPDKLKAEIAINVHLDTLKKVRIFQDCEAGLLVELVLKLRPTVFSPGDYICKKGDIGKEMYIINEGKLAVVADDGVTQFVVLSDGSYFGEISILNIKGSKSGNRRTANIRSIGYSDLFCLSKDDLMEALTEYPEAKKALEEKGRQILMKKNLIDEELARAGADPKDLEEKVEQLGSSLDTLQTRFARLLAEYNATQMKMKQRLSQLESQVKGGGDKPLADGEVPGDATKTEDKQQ

| Compound | Po max cGMP (CNGA3 D609K channels) | Hill coefficient ([1]; cGMP activation) | EC50 ([1]; read-out: K1/2 cGMP, +80 mV, no PIPn) [µM] | Po max cGMP ([1]; saturating cGMP) | regulation of K1/2 cGMP by PIP3 [2] |
| --- | --- | --- | --- | --- | --- |
| Nc1nc2c(ncn2[C@@H]2O[C@@H]3COP(=O)(O)O[C@H]3[C@H]2O)c(=O)[nH]1 [cGMP, cyclic guanosine monophosphate] | 0.78 ± 0.01 | 2.00 ± 0.00 (3) | 7.45 ± 0.63 | 0.94 ± 0.01 (3) |  |
| phosphatidylinositol (3,4,5)-trisphosphate [PIP3] |  |  |  |  | PIP3-sensitive |
